Assay results: ChEMBL document CHEMBL1122075, “Absolute stereochemistry and dopaminergic activity of enantiomers of 2,3,4,5-tetrahydro-7,8-dihydroxy-1-phenyl-1H-3-benzazepine” (J Med Chem, 1982)

Experiments:
[1] = target: Adenylate cyclase; assay: Tested for ability to stimulate dopamine sensitive adenylate cyclase in rat caudate homogenate
How it was run: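 Rat striatal homogenates; dopamine-sensitive adenylate cyclase stimulation read as cyclic AMP production. EC50 is the molar concentration giving half-maximal stimulation of cAMP production over the concentration range tested.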

[2] = species on record: Rattus norvegicus; assay: Ability to induce contralateral rotations in rats having lesions in the substantia nigra.; assay type: functional
How it was run: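 Rotation counts in rats carrying unilateral left substantia nigra lesions. RD500 is the dose calculated to give 500 body rotations over a 2-h test period.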

[3] = species on record: Canis familiaris; assay: Renal vascular resistance (RVR) in dog was determined; assay type: functional, Canis lupus familiaris
How it was run: (§1)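 Dogs anesthetized and surgically prepared for electromagnetic renal blood flow measurement, with carotid arterial pressure recorded. Drug infused into an antecubital vein at progressively increasing (generally threefold) concentrations to give cumulative dose-response data. RVR = mean arterial pressure / mean renal blood flow. ED15 is the average maximum cumulative dose lowering RVR by 15%.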

[4] = species on record: Canis familiaris; assay: Compound was tested for its renal vasodilator activity in dogs.; assay type: functional; conditions: Canis lupus familiaris; how it was run: as §1
[5] = species on record: Rattus norvegicus; assay: Compound was tested for maximum response, the percent of cyclic AMP induced by 5 x 10 E-5 M dopamine
[6] = species on record: Canis familiaris; assay: Percent av maximum in dog was determined; Expressed as av max (%); assay type: functional, Canis lupus familiaris
[7] = species on record: Rattus norvegicus; assay: Compound was tested for maximum response, the percent of cyclic AMP induced by 1 x 10 E-4 M dopamine; assay type: functional
[8] = species on record: Canis familiaris; assay: Renal vascular resistance (RVR) in dog was determined; Not statistically significant; assay type: functional, Canis lupus familiaris; how it was run: as §1

**Q.** Which results are given for `Cl.Oc1cc2c(cc1O)[C@@H](c1ccccc1)CNCC2`?
**A.** EC50 [1]: 32 nM; RD500 [2]: 0.5 mg/kg; RVR [3]: 18; ED15 [4]: 0.025 mg/kg; Max response [5]: 66%

**Q.** How did the RD500 [2] turn out when `Cl.Oc1cc2c(cc1O)[C@H](c1ccccc1)CNCC2` was run?
**A.** Its RD500 is over 2 mg/kg.

**Q.** What about the Activity [6] of the same compound?
**A.** The Activity was 9%.

**Q.** What about the ED15 [4] of the same compound?
**A.** The ED15 was over 0.55 mg/kg.

**Q.** And the Max response [7]?
**A.** Its Max response is 27%.

**Q.** And the RVR [8]?
**A.** The RVR was 9.

**Q.** Which results are given for `Cl.Oc1cc2c(cc1O)C(c1ccccc1)CNCC2` (racemic)?
**A.** EC50 [1]: 71 nM; RD500 [2]: 0.7 mg/kg; RVR [3]: 19; ED15 [4]: 0.031 mg/kg; Max response [5]: 68%

**Q.** `NCCc1ccc(O)c(O)c1` [DOPAMINE] was tested. Which EC50 [1] did it give?
**A.** The EC50 was 3500 nM.

**Q.** And the ED15 [4]?
**A.** Its ED15 is 0.0027 mg/kg.
